# KCNQ1 block = human KCNQ1 channel inhibition. CHO-K1 KCNQ1, FluxOR thallium flux fluorescence; hits give high values. B-score at 10 µM. P51787. 1.3% of 310,000 active;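 active = compounds whose thallium flux B-score, printed positive for inhibition, exceeds three library SD while starting fluorescence stays within three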;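 also: channel opened by potassium depolarization with thallium stimulus after 20 min compound exposure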
# KCNK9 block = blocks the human KCNK9 two-pore domain potassium channel; Q9NPC2; HEK293 KCNK9, FluxOR thallium flux fluorescence; hits give low values; B-score at 10 µM; 1.2% of 310,000 active;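 active = ratio B-score over 3 SD below the library mean, with starting fluorescence within 5 SD of its mean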;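 also: negative B-score means less thallium flux so channel inhibition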
# KCNK3 block = human KCNK3 channel inhibition, primary screen; O14649; CHO-KCNK3 thallium flux, FluxOR fluorescence; hits give low values; B-score at 10 µM; 0.84% of 340,000 active; AID 602410;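 active = B-score under library mean minus 4 SD, starting fluorescence ratio at most library mean plus 5 SD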;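 also: more negative B-score means stronger inhibition of thallium flux through KCNK3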
# Kir21 block = blocks the mouse Kir2.1 inward-rectifier potassium channel; HEK293-Kir2.1, FluxOR thallium flux fluorescence; hits give low values; B-score at 10 µM; 0.85% of 310,000 active; AID 1672;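 active = fluorescence ratio B-score at or below minus 3 SD of library scores, with starting-brightness B-score within 2 SD, cut at about -4.2 in these data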;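 also: channel flux triggered by added potassium and thallium sulfate stimulus; B-score of peak minus minimum fluorescence over baseline after thallium stimulus; more negative B-score means stronger Kir2.1 block with less thallium influx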
# Target sequence (P35561 whole entry, looked up): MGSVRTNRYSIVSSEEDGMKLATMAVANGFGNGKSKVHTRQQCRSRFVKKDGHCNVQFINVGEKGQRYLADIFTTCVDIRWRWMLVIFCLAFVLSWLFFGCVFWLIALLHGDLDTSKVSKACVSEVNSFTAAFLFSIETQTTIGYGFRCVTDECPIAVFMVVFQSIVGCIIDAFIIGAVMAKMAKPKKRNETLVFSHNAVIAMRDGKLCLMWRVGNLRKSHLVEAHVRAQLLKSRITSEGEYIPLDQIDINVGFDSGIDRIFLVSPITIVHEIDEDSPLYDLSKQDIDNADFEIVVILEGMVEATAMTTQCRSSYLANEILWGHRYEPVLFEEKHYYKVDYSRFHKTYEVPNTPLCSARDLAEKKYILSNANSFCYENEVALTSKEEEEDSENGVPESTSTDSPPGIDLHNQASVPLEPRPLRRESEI
# hERG protect = hERG (human) protection from proarrhythmic block. CHO-hERG, FluxOR thallium flux, dofetilide IC70 present. AID 1511. activation (rescue from dofetilide block), less the hit threshold, % at 10 µM. 0.51% of 310,000 active;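 active = activation above the mean of controls blocked by dofetilide plus 5 SD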;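 also: thallium influx through hERG after potassium depolarization seen as dye fluorescence rise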
# KCNQ1 act = potentiates or activates the human KCNQ1 potassium channel. CHO-K1 KCNQ1, thallium flux FluxOR fluorescence; hits give high values. B-score at 10 µM. 0.35% of 310,000 active;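 active = fluorescence ratio B-score, a plate-corrected score, at least three library SD, with initial intensity B-score within 5 SD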
#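 assay system = KCNQ1-transfected CHO-K1 cells | medium = assay buffer with matched DMSO | probe or stimulus = depolarizing K+/Tl+ stimulus, K2SO4 and Tl2SO4 each 12.5 mM in 5x stock | dosing = single dose | incubation = dye 90 min, compound 20 min, room temperature | detection = kinetic FluxOR fluorescence, 10 s baseline plus 110 s post-stimulus | evaluation = ratio B score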
# KCNQ1 block val = confirmation of human KCNQ1 potassium channel inhibitors. shares compounds with KCNQ1 block. KCNQ1 cell line, FluxOR thallium flux fluorescence. inhibition, % at 10 µM. 93% of 1,600 active. AID 588353;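 active = primary screen active, with duplicate mean exceeding buffer control mean plus 3 SD of buffer wells, cut at about 28% in these data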;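 also: 0% = buffer control ratio and 100% = XE991 inhibitor control ratio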
# CHO KCNQ1 ctr = counter-screen for KCNQ1 inhibitors: effect in parental CHO cells | shares compounds with KCNQ1 block | parental CHO-K1, FluxOR thallium flux fluorescence ratio; hits give low values; zero means no signal rise above baseline | fluorescence ratio (Tl flux) at 10 µM | 21% of 1,600 active;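 active = mean of duplicate thallium-flux fluorescence ratios in parental host cells more than 5 SD below the buffer control mean, cut at about 0.38 in these data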;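 also: ratio is peak minus minimum fluorescence divided by baseline fluorescence; actives read low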
# KCNQ1 ephys val = blocks human KCNQ1 current in automated patch clamp; KCNQ1-CHO cells; 20% of 490 active; shares compounds with KCNQ1 block; calls only at 10 µM;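 active = KCNQ1 current drop exceeding 3 SD of negative control wells, seen in both duplicate runs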;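 also: steady state current during a 2 s step from -80 to +40 mV; negative values mean current inhibition and positive values mean potentiation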
# KCNQ2 spec = selectivity of KCNQ1 inhibitors: inhibition of rat KCNQ2 channel | shares compounds with KCNQ1 block | KCNQ2 cells, FluxOR thallium flux fluorescence | inhibition, % at 10 µM | 71% of 1,600 active | AID 651746;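 active = mean percent inhibition of the KCNQ2 thallium signal more than 5 SD above the buffer-only control wells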;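 also: KCNQ2 expressed in CHO cells; 0% = buffer control wells and 100% = XE-991 inhibitor control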
# KCNQ1-KCNE1 inh = KCNQ1 inhibitor that also blocks human KCNQ1/KCNE1 channel | shares compounds with KCNQ1 block | KCNQ1/KCNE1 cells, FluxOR thallium flux fluorescence | 77% of 1,600 active | inhibition, % at 10 µM;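 active = mean percent inhibition of duplicate wells above the buffer-only control mean plus 3 SD of those controls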;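 also: 0% = buffer only wells and 100% = XE-991 inhibitor control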
# * = called active by the depositor; i = inactive; nt = no result shown; + = active, no number. The list is not random: actives were taken first. Their share in the collection is about 3.7%.
SMILES,KCNQ1 block,KCNK9 block,KCNK3 block,Kir21 block,hERG protect,KCNQ1 act,KCNQ1 block val,CHO KCNQ1 ctr,KCNQ1 ephys val,KCNQ2 spec,KCNQ1-KCNE1 inh
Cc1ccccc1OCCCCc1c(C)n[nH]c1C,7*,i,i,-1.9,-12,i,109*,0.44,i,97%*,80%*
CCOc1ccc(NC(=O)Nc2nc(SCC)ns2)cc1,10*,i,i,0.29,-3,i,80*,0.51,nt,i,36%*
O=C(Nc1ccccc1)Nc1ccc(Cl)c(S(=O)(=O)N2CCOCC2)c1,11*,i,i,-0.06,-20,i,0,0.56,nt,i,i
FC(F)(F)c1nc(SCc2ccc(Cl)cc2Cl)n[nH]1,6*,i,i,1.1,-18,i,0,0.48,nt,i,i
CCOC(=O)C(C(=O)OCC)c1cc(Br)c2noc3c2c1C(=O)c1ccccc1-3,16*,i,i,-4.7,-26,i,183*,0.15*,nt,i,i
CCCCn1c(N)c(N(C)C(=O)c2ccc(OCC3CCCO3)cc2)c(=O)[nH]c1=O (stereo unspecified),nt,nt,i,nt,nt,nt,nt,nt,nt,nt,nt
O=CN1c2ccccc2CSc2ccccc21,i,i,i,0.56,-7,i,nt,nt,nt,nt,nt
Clc1ccc(-c2nc(N3CCCCC3)nc3ccccc23)cc1,8*,i,i,1.5,-7,i,132*,0.44,+,85%*,197%*
COc1ccc(CC(=O)NCc2nn(-c3ccccc3)nc2C)cc1OC,i,i,i,1.5,-5,i,nt,nt,nt,nt,nt
CN1C(=O)c2ccc(Oc3ccccc3)cc2C1=O,i,i,i,0.74,-8,i,nt,nt,nt,nt,nt
Cc1nc(N2CCN(c3ccccn3)CC2)c2c(C)c(C(=O)Nc3ccc(Br)cc3C)sc2n1,7*,i,i,-0.89,-13,i,82*,0.45,nt,98%*,104%*
Clc1ccccn1,nt,nt,i,nt,nt,nt,nt,nt,nt,nt,nt
CSc1nc(Cl)c(Cc2ccc(OCC(C)C)cc2)c(N2CCOCC2)n1,8*,i,i,-1.6,-8,i,110*,0.4,i,103%*,136%*
CCOC(=O)c1c(-c2ccccc2)oc2ccc(OCC)cc12,6*,i,i,0.49,-5,i,70*,0.46,nt,96%*,62%*
Cc1ccc(Cn2nnc3c(=O)[nH]c(C4CCN(C(=O)Cc5cccs5)CC4)nc32)cc1,7*,i,i,-0.09,-11,i,0,0.49,nt,i,i
C=CCn1c(SCC(=O)N(C)C2CCS(=O)(=O)C2)nnc1-c1ccccc1 (stereo unspecified),i,i,i,0.02,-14,i,nt,nt,nt,nt,nt
COc1ccc(NC(=O)C(=O)N2N=C3CCCCC3C2(O)C(F)(F)F)cc1 (stereo unspecified),i,i,i,1.5,-10,i,nt,nt,nt,nt,nt
COC(=O)C1=C(C(=O)OC)[C@@H]2N(Cc3ccccc3)c3ccccc3[C@@]23C[C@@H](C(=O)OC)N(C(=O)c2cc(C)oc2C)C3=N1,i,i,i,0.58,0,i,nt,nt,nt,nt,nt
CC(=O)Nc1nc(C)c(CCCOc2ccc([N+](=O)[O-])cc2)c(=O)[nH]1,i,i,i,0.11,-8,i,nt,nt,nt,nt,nt
O=C(Nc1ccc(NC(=S)NC(=O)c2ccccc2F)cc1)c1cccs1,6*,i,i,-0.03,-7,i,94*,0.48,+,63%*,132%*
c1ccc2c(c1)ncn2CCCCOc1ccc2c(c1)CCC2,7*,i,i,-0.88,-18,i,118*,0.48,i,91%*,82%*
O=C(CCN1CCCC1Cc1ccccc1)c1ccc2c(c1)OCCO2 (stereo unspecified),7*,i,i,-0.19,-11,i,82*,0.42,nt,78%*,100%*
C=CCNC(=O)/C(C#N)=C/c1ccccc1[N+](=O)[O-],i,i,i,2.1,-11,i,nt,nt,nt,nt,nt
Cn1nccc1C(=O)NC1CCCc2c1cnn2-c1ccc(C(C)(C)C)cc1 (stereo unspecified),9*,i,i,1.1,-14,i,94*,0.52,i,93%*,43%*
O=C(NCCCCc1ccccc1)Nc1cccc(F)c1,6*,i,i,-0.53,-15,i,61*,0.52,nt,i,36%*
SMILES,KCNQ1 block,KCNK9 block,KCNK3 block,Kir21 block,hERG protect,KCNQ1 act,KCNQ1 block val,CHO KCNQ1 ctr,KCNQ1 ephys val,KCNQ2 spec,KCNQ1-KCNE1 inh
CC(C)C[C@H]1CNC(=S)N1CC1CCCN1C[C@H](CC(C)C)N1C[C@H](Cc2ccc(O)cc2)N(CC2CCCCCC2)C1=S (stereo partly specified),nt,nt,i,nt,nt,nt,nt,nt,nt,nt,nt
CCOc1ccc(NS(=O)(=O)c2cccc(C(=O)N(C)Cc3ccco3)c2)cc1,nt,nt,i,nt,nt,nt,nt,nt,nt,nt,nt
CCOc1ccc(NC(=O)Nc2ccc3nsnc3c2)cc1,12*,i,i,-0.08,-11,i,27*,0.55,nt,i,i
Cc1sc(NC(=O)c2sc3nc4c(C)cccc4cc3c2N)c(C#N)c1C,9*,i,i,0.05,-10,i,54*,0.44,nt,i,87%*
O=C(COc1ccccc1)NC(NC(=S)Nc1ccccc1O)C(Cl)(Cl)Cl (stereo unspecified),9*,i,i,1.9,-16,i,78*,0.48,nt,92%*,53%*
CSc1nnc(C)c(/C=C/Nc2ccc(F)cc2F)n1,i,i,i,-0.89,-6,i,nt,nt,nt,nt,nt
COn1c(=O)c(-c2ccc(C)cc2)[n+]([O-])c2ccccc21,i,i,i,-0.29,-10,i,nt,nt,nt,nt,nt
O=C(NNC(=S)NCc1ccccc1)c1ccccc1OC(F)F,i,i,i,-0.2,-7,i,nt,nt,nt,nt,nt
S=C(Nc1ccc(Cl)c(Cl)c1)NC1CCCCC1,6*,i,i,0.8,-14,i,69*,0.53,nt,i,i
COC(=O)N/N=C/c1sc(N2CCCCC2)nc1-c1cccs1,i,i,i,0.32,-1,i,nt,nt,nt,nt,nt
